These results are taken from ChEMBL document CHEMBL3745663, “Identification of a novel class of quinoline-oxadiazole hybrids as anti-tuberculosis agents” (Bioorg Med Chem Lett, 2016).

Structures are written as SMILES. In brackets after ≈: the same amount, converted by molar mass. Counter-ions that a name gives are not always drawn.

Data set [1] has as its system Mycobacterium tuberculosis. The data set can be described thus: Antibacterial activity against Mycobacterium tuberculosis H37Rv after 7 days by resazurin microplate assay. In kind it is functional. Conditions: 168 h. (Alamar Blue is a resazurin reagent that responds to reducing activity.)
Data set [2] can be described thus: Selectivity index, ratio of CC50 for human HepG2 cells to MIC for Mycobacterium tuberculosis H37Rv. Type of data set: toxicity, cell-based. The conditions noted are these: read-out: Selectivity Index. The procedure, abridged:
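Index equals HepG2 CC50 (SRB assay, 10 to 80 µg/mL) divided by the REMA MIC against M. tuberculosis H37Rv (50 to 0.1 µg/mL).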

Data set [3] in a line: Cytotoxicity against human HepG2 cells after 48 hrs by SRB assay. In kind it is cell-based. (Sulforhodamine B stains cellular protein and so reports cell mass.)
In data set [4] the test system is Mycobacterium tuberculosis. As to the kind of experiment: Antibacterial activity against Mycobacterium tuberculosis. In kind it is functional.
Data set [5] in a line: Metabolic stability in rat liver microsomes assessed as compound remaining at 10 uM after 60 mins by HPLC analysis. In kind it is ADME. The conditions noted are these: read-out: Stability. The method, boiled down:
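Compound was incubated with rat liver microsomes and its disappearance followed over 60 minutes. Diazepam was the internal standard. The drug-to-internal-standard ratio was calculated at each time point to gauge how much compound remained.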
A general note: Microsomes from liver hold many membrane-bound enzymes, among them those of drug oxidation.

For `COc1nc2ccccc2cc1/C=C/c1noc(-c2ccccc2Br)n1`, the MIC (as a rule, the least concentration at which growth counts as inhibited) in data set [1] was determined as 16.8 µM (≈ 6.86 µg/mL). The selectivity ratio in data set [2] was more than 11.6. Further, in data set [3], the CC50 (as a rule, the concentration at which the toxic effect on the cells reaches its halfway point) at 48 h was more than 195 µM.
In data set [1], `COc1nc2ccccc2cc1/C=C/c1noc(-c2ccc(C)cc2)n1` yielded an MIC of 40 µM (≈ 13.7 µg/mL). In addition, in data set [2], the selectivity ratio was more than 5.75. The molecule also yielded a 50% cytotoxic concentration (CC50) at 48 h in data set [3] of more than 230 µM.
For `COc1cccc(-c2nc(/C=C/c3cc4ccccc4nc3OC)no2)c1`, in that order: 105 µM (≈ 37.7 µg/mL), more than 2.1 and more than 220 µM.
The like results for `COc1nc2ccccc2cc1/C=C/c1noc(-c2ccc(Br)cc2)n1` were, in that order, 9.19 µM (≈ 3.75 µg/mL), more than 21.2 and more than 195 µM.
In turn, `COc1nc2ccccc2cc1/C=C/c1noc(-c2cccnc2)n1` displayed an MIC in data set [1] of more than 150 µM. Further, the selectivity ratio in data set [2] was more than 1.6. In data set [3], this molecule came in with a 50% cytotoxic concentration (CC50) at 48 h of more than 240 µM.
Take `COc1ccc(-c2nc(/C=C/c3cc4ccccc4nc3OC)no2)cc1`: the MIC in data set [1] was more than 140 µM. In data set [2], the selectivity ratio is more than 1.57. Besides, the CC50 at 48 h in data set [3] was more than 220 µM.
As to `COc1cccc2c1C(=O)c1c(O)c3c(c(O)c1C2=O)C[C@@](O)(C(=O)CO)C[C@@H]3O[C@H]1C[C@H](N)[C@H](O)[C@H](C)O1` [DOXORUBICIN HYDROCHLORIDE], half-maximal cytotoxicity in data set [3] (CC50 at 48 h) was put at 127 µM.
For the molecule `COc1nc2ccccc2cc1/C=C/c1noc(Cc2ccccc2)n1`, in data set [1], the MIC was 0.44 µM (≈ 0.151 µg/mL). The selectivity ratio in data set [2] is more than 520. In data set [3], this molecule had a CC50 at 48 h of more than 230 µM.
The like results for `COc1nc2ccccc2cc1/C=C/c1noc(COc2ccccc2)n1` were, in that order, 0.67 µM (≈ 0.241 µg/mL), more than 330 and more than 220 µM.
For `COc1ccc(Cc2nc(/C=C/c3cc4ccccc4nc3OC)no2)cc1`, in that order: 0.4 µM (≈ 0.149 µg/mL), more than 535 and more than 215 µM.
For `COc1nc2ccccc2cc1/C=C/c1noc(/C=C/c2ccccc2)n1`, it took 6.33 µM (≈ 2.25 µg/mL) to inhibit growth in data set [1] (MIC). In data set [2], the selectivity ratio is more than 35.5. The molecule further gave a 50% cytotoxic concentration (CC50) at 48 h in data set [3] of more than 225 µM.
Turning to `COc1nc2ccccc2cc1/C=C/c1noc(-c2ccccc2C)n1`, in data set [1], the MIC worked out at 72.8 µM (≈ 25 µg/mL). Moreover, in data set [2], the selectivity ratio is more than 3.16. Besides, the CC50 at 48 h in data set [3] was more than 230 µM.
On to `COc1nc2ccc(Br)cc2cc1[C@@H](c1ccccc1)[C@@](O)(CCN(C)C)c1cccc2ccccc12` [BEDAQUILINE], for which it took 0.1 µM (≈ 0.0556 µg/mL) to inhibit growth in data set [4] (MIC).
For `COc1nc2ccccc2cc1/C=C/c1noc(C)n1`, the MIC in data set [1] turned out to be 1.05 µM (≈ 0.281 µg/mL). Also, the selectivity ratio in data set [2] is more than 285. The CC50 at 48 h in data set [3] was more than 300 µM.
With `COc1nc2ccccc2cc1/C=C/c1noc(-c2ccc(F)cc2)n1`, 5.61 µM (≈ 1.95 µg/mL) was the least that counted as inhibitory in data set [1] (MIC). Further, the selectivity ratio in data set [2] is more than 41. Besides, the 50% cytotoxic concentration (CC50) at 48 h in data set [3] was more than 230 µM.
For `COc1nc2ccccc2cc1/C=C/c1noc(-c2cccc(C)c2)n1`, in that order: 110 µM (≈ 37.8 µg/mL), more than 2.09 and more than 230 µM.
`COc1nc2ccccc2cc1/C=C/c1noc(-c2cccc(Cl)c2)n1`: the MIC in data set [1] was more than 110 µM. Moreover, in data set [2], the selectivity ratio is more than 2. The molecule also yielded a CC50 at 48 h in data set [3] of more than 220 µM.
On to `COc1nc2ccccc2cc1/C=C/c1noc(-c2ccccc2)n1`, for which inhibition of growth in data set [1] (MIC) required 12.3 µM (≈ 4.05 µg/mL). Also, the selectivity ratio in data set [2] was more than 19.5. The molecule further came in with a CC50 at 48 h in data set [3] of more than 240 µM.
Take `COc1ccccc1-c1nc(/C=C/c2cc3ccccc3nc2OC)no1`: the minimum inhibitory concentration (MIC) in data set [1] is 6.96 µM (≈ 2.5 µg/mL). The selectivity ratio in data set [2] is more than 31.6. For the same molecule, the CC50 at 48 h in data set [3] was more than 220 µM.
Consider `COCc1nc(/C=C/c2cc3ccccc3nc2OC)no1`, for which the remaining at 1 h, 10 µM in data set [5] stood at 99%. The same molecule returned an MIC in data set [1] of 0.44 µM (≈ 0.131 µg/mL). In addition, the selectivity ratio in data set [2] is more than 610. Moreover, the CC50 at 48 h in data set [3] was more than 270 µM.
In data set [1], `COc1nc2ccccc2cc1/C=C/c1noc(-c2ccco2)n1` came in with a minimum inhibitory concentration (MIC) of 27.4 µM (≈ 8.75 µg/mL). Further, the selectivity ratio in data set [2] was more than 9.12. This molecule returned a CC50 at 48 h in data set [3] of more than 250 µM.
Turning to `NNC(=O)c1ccncc1` [ISONIAZID], the MIC in data set [1] worked out at 0.73 µM (≈ 0.1 µg/mL).
